Assay results from different studies.
Lines come from different studies, so protocols differ.
Observed: cell growth or viability

N.N.[Cl][Pt][Cl] — IC50 (HBL1; ATP luminescence; 72 h): 1.31 µM
N.N.[Cl][Pt][Cl] — IC50 (MDA-MB-468; MTT; 48 h): 5 µM
Cn1cc2cc(C(F)(F)c3nnc4ccc(-c5cnn(C6CC6)c5)nn34)c(F)cc2n1 — IC50 (KATO III; CCK-8; 72 h): > 1 µM
N.N.[Cl][Pt][Cl] — IC50 (BEAS-2B; MTT; 24 h): > 100 µM
N.N.[Cl][Pt][Cl] — IC50 (MDA-MB-468; MTT; 48 h; dark): 6.97 µM
CN(C)c1ccc(C(=O)NCCCCCCC(=O)NO)cc1 — viability (HBL1; ATP luminescence; 0.1 µM; 5 days): 125%
O=C(CCCCCCNC(=O)c1cnc(N(c2ccccc2)c2ccccc2)nc1)NO — EC50 (MV4-11; ATP luminescence; 72 h): 713 nM
COc1c(C)c2c(c(O)c1C/C=C(\C)CCC(=O)O)C(=O)OC2 — IC50 (MDA-MB-468): 0.417 µM
